ChEMBL document CHEMBL1128719, “The synthesis, structure-activity, and structure-side effect relationships of a series of 8-alkoxy- and 5-amino-8-alkoxyquinolone antibacterial agents” (J Med Chem, 1995)
In brackets after ≈: the same amount, converted by molar mass.

Assays:
[1] = tested on: Cutibacterium acnes; assay: In vitro antibacterial activity was tested for Propion acnes PA5-1; assay type: functional
Summary of the method: (§1)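 Microtitration (microdilution) MIC determination in μg/mL against a panel of Gram-positive, Gram-negative and anaerobic organisms. Values come from duplicate or triplicate experiments and are stated accurate to ±50%.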

[2] = species: Mus musculus; assay: Phototoxic skin reaction in depilated female CD-1 mice.; assay type: functional
Summary of the method: (§2)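 Female CD-1 mice, depilated, given a single oral or subcutaneous dose. UVA (320–400 nm) exposure for 3 h, starting 1 h post-dose. Initial doses were 30, 100 and 300 mg/kg. PTD50 (dose giving phototoxic skin reaction in 50% of mice) derived by probit method. First day of positive reaction and no-effect dose taken from raw data.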

[3] = tested on: Staphylococcus aureus; assay: In vitro antibacterial activity was tested for Staphylococcus aureus H228; assay type: functional; summary of the method: as §1
[4] = tested on: V79; assay: Clonogenic cytotoxicity against Chinese hamster V-79 cells; assay type: functional, cell-based; conditions: Cricetulus griseus
[5] = tested on: Streptococcus pneumoniae; assay: In vitro antibacterial activity was tested for Streptococcus pneumoniae SV-1; assay type: functional; summary of the method: as §1
[6] = tested on: Enterobacter cloacae; assay: In vitro antibacterial activity was tested for Enterobacter cloacae HA2646; assay type: functional
[7] = tested on: Pseudomonas aeruginosa; assay: In vitro antibacterial activity was tested for Pseudomonas aeruginosa UI-18; assay type: functional; summary of the method: as §1
[8] = species: Mus musculus; assay: (§3) Phototoxic skin reaction in depilated female CD-1 mice; assay type: toxicity, organism-based; conditions: in vivo; summary of the method: as §2
[9] = tested on: Peptoniphilus asaccharolyticus; assay: In vitro antibacterial activity was tested for Pepto asac PA 3-1; assay type: functional; summary of the method: as §1
[10] = tested on: Enterococcus faecalis; assay: In vitro antibacterial activity was tested for Streptococcus faecalis MGH-2; assay type: functional; summary of the method: as §1
[11] = tested on: Streptococcus pyogenes; assay: In vitro antibacterial activity was tested for Streptococcus pyogenes C203; assay type: functional; summary of the method: as §1
[12] = tested on: Escherichia coli; assay: In vitro antibacterial activity was tested for Escherichia coli Vogel; assay type: functional; summary of the method: as §1
[13] = tested on: Staphylococcus aureus; assay: In vitro antibacterial activity was tested for Staphylococcus aureus UC-76; assay type: functional; summary of the method: as §1
[14] = tested on: Bacteroides fragilis; assay: In vitro antibacterial activity against Bacteroides fragilis BFA; assay type: functional; summary of the method: as §1
[15] = tested on: Klebsiella pneumoniae; assay: In vitro antibacterial activity was tested for Klebsiella pneumoniae MGH-2; assay type: functional; summary of the method: as §1
[16] = tested on: Providencia rettgeri; assay: In vitro antibacterial activity was tested for Providencia rettgeri H1771; assay type: functional; summary of the method: as §1
[17] = tested on: Clostridium perfringens; assay: In vitro antibacterial activity against Clostridium perfringens CP 3-1; assay type: functional
[18] = tested on: Clostridioides difficile; assay: In vitro antibacterial activity was tested for Clostridium diff CD1-1; assay type: functional
[19] = tested on: Escherichia coli; assay: In vitro antibacterial activity was tested for Escherichia coli H560; assay type: functional; summary of the method: as §1
[20] = species: Mus musculus; assay: as §3; assay type: functional; summary of the method: as §2

Structure (SMILES)	MIC [1] [µg/mL]	No effect dose [2] [mg]	MIC [3] [µg/mL]	IC50 [4] [µg/mL]	MIC [5] [µg/mL]	MIC [6] [µg/mL]	MIC [7] [µg/mL]	PTD50 [8] [mg]	MIC [9] [µg/mL]	MIC [10] [µg/mL]	MIC [11] [µg/mL]	MIC [12] [µg/mL]	MIC [13] [µg/mL]	MIC [14] [µg/mL]	MIC [15] [µg/mL]	MIC [16] [µg/mL]	MIC [17] [µg/mL]	MIC [18] [µg/mL]	MIC [19] [µg/mL]	No effect dose [20] [mg]
CCOc1c(N2CCC(C)(CN)C2)c(F)cc2c(=O)c(C(=O)O)cn(C3CC3)c12 (centres undefined)	3.1 (≈ 7.68 µM)	100	0.05 (≈ 0.124 µM)	140 (≈ 347 µM)	0.1 (≈ 0.248 µM)	0.2 (≈ 0.496 µM)	1.6 (≈ 3.97 µM)	> 100	0.8 (≈ 1.98 µM)	0.1 (≈ 0.248 µM)	0.1 (≈ 0.248 µM)	0.2 (≈ 0.496 µM)	0.013 (≈ 0.0322 µM)	1.6 (≈ 3.97 µM)	0.4 (≈ 0.991 µM)	0.8 (≈ 1.98 µM)	0.8 (≈ 1.98 µM)	3.1 (≈ 7.68 µM)	0.2 (≈ 0.496 µM)	–
NC1CCCN(c2cc3c(cc2F)c(=O)c(C(=O)O)cn3C2CC2)C1 (centres undefined)	–	100	–	560 (≈ 1620 µM)	–	–	–	> 100	–	–	–	–	–	–	–	–	–	–	–	–
COc1c(N2CC(C)NC(C)C2)c(F)c(N)c2c(=O)c(C(=O)O)cn(C3CC3)c12 (centres undefined)	1.6 (≈ 3.96 µM)	100	0.1 (≈ 0.247 µM)	–	0.05 (≈ 0.124 µM)	0.2 (≈ 0.495 µM)	3.1 (≈ 7.66 µM)	> 100	0.8 (≈ 1.98 µM)	0.2 (≈ 0.495 µM)	0.1 (≈ 0.247 µM)	0.2 (≈ 0.495 µM)	0.025 (≈ 0.0618 µM)	1.6 (≈ 3.96 µM)	0.4 (≈ 0.989 µM)	0.8 (≈ 1.98 µM)	0.4 (≈ 0.989 µM)	3.1 (≈ 7.66 µM)	0.1 (≈ 0.247 µM)	–
CCOc1c(N2CCC(N)C2)c(F)c(N)c2c(=O)c(C(=O)O)cn(C3CC3)c12 (centres undefined)	3.1 (≈ 7.94 µM)	100	0.05 (≈ 0.128 µM)	220 (≈ 564 µM)	0.05 (≈ 0.128 µM)	0.1 (≈ 0.256 µM)	3.1 (≈ 7.94 µM)	> 100	0.8 (≈ 2.05 µM)	0.1 (≈ 0.256 µM)	0.1 (≈ 0.256 µM)	0.05 (≈ 0.128 µM)	0.013 (≈ 0.0333 µM)	3.1 (≈ 7.94 µM)	0.2 (≈ 0.512 µM)	0.4 (≈ 1.02 µM)	0.4 (≈ 1.02 µM)	12.5 (≈ 32 µM)	0.05 (≈ 0.128 µM)	–
COc1c(N2CCCC(N)C2)c(F)c(N)c2c(=O)c(C(=O)O)cn(C3CC3)c12 (centres undefined)	0.4 (≈ 1.02 µM)	100	0.025 (≈ 0.064 µM)	290 (≈ 743 µM)	0.006 (≈ 0.0154 µM)	0.1 (≈ 0.256 µM)	1.6 (≈ 4.1 µM)	> 100	0.8 (≈ 2.05 µM)	0.05 (≈ 0.128 µM)	0.013 (≈ 0.0333 µM)	0.1 (≈ 0.256 µM)	0.006 (≈ 0.0154 µM)	1.6 (≈ 4.1 µM)	0.2 (≈ 0.512 µM)	0.4 (≈ 1.02 µM)	0.2 (≈ 0.512 µM)	1.6 (≈ 4.1 µM)	0.05 (≈ 0.128 µM)	–
COc1c(N2CCC(N)C2)c(F)c(N)c2c(=O)c(C(=O)O)cn(C3CC3)c12 (centres undefined)	0.8 (≈ 2.13 µM)	100	0.05 (≈ 0.133 µM)	–	0.05 (≈ 0.133 µM)	0.05 (≈ 0.133 µM)	0.8 (≈ 2.13 µM)	> 100	0.8 (≈ 2.13 µM)	0.05 (≈ 0.133 µM)	0.1 (≈ 0.266 µM)	0.025 (≈ 0.0664 µM)	0.006 (≈ 0.0159 µM)	1.6 (≈ 4.25 µM)	0.1 (≈ 0.266 µM)	0.2 (≈ 0.531 µM)	0.2 (≈ 0.531 µM)	3.1 (≈ 8.24 µM)	0.025 (≈ 0.0664 µM)	–
C[C@@H]1CN(c2c(F)cc3c(=O)c(C(=O)O)cn(C4CC4)c3c2F)C[C@H](C)N1	0.8 (≈ 2.12 µM)	–	–	–	–	–	–	55	1.6 (≈ 4.24 µM)	–	–	–	–	1.6 (≈ 4.24 µM)	–	–	0.2 (≈ 0.53 µM)	3.1 (≈ 8.21 µM)	–	30
O=C(O)c1cn(C2CC2)c2cc(N3CCNCC3)c(F)cc2c1=O [CIPROFLOXACIN]	0.8 (≈ 2.41 µM)	100	3.1 (≈ 9.36 µM)	–	1.6 (≈ 4.83 µM)	–	0.4 (≈ 1.21 µM)	172	1.6 (≈ 4.83 µM)	0.8 (≈ 2.41 µM)	0.8 (≈ 2.41 µM)	–	0.2 (≈ 0.604 µM)	3.1 (≈ 9.36 µM)	0.1 (≈ 0.302 µM)	0.1 (≈ 0.302 µM)	–	–	0.025 (≈ 0.0754 µM)	–
COc1c(N2CCCC(CN)C2)c(F)c(N)c2c(=O)c(C(=O)O)cn(C3CC3)c12 (centres undefined)	1.6 (≈ 3.96 µM)	–	0.05 (≈ 0.124 µM)	140 (≈ 346 µM)	0.025 (≈ 0.0618 µM)	0.2 (≈ 0.495 µM)	3.1 (≈ 7.66 µM)	–	0.8 (≈ 1.98 µM)	0.025 (≈ 0.0618 µM)	0.025 (≈ 0.0618 µM)	0.1 (≈ 0.247 µM)	0.006 (≈ 0.0148 µM)	3.1 (≈ 7.66 µM)	0.4 (≈ 0.989 µM)	0.8 (≈ 1.98 µM)	0.2 (≈ 0.495 µM)	1.6 (≈ 3.96 µM)	0.1 (≈ 0.247 µM)	–
NC1CCN(c2cc3c(cc2F)c(=O)c(C(=O)O)cn3C2CC2)C1 (centres undefined)	1.6 (≈ 4.83 µM)	–	0.025 (≈ 0.0754 µM)	–	0.1 (≈ 0.302 µM)	0.025 (≈ 0.0754 µM)	0.1 (≈ 0.302 µM)	> 300	1.6 (≈ 4.83 µM)	0.05 (≈ 0.151 µM)	0.006 (≈ 0.0181 µM)	0.025 (≈ 0.0754 µM)	0.1 (≈ 0.302 µM)	1.6 (≈ 4.83 µM)	0.1 (≈ 0.302 µM)	0.1 (≈ 0.302 µM)	0.1 (≈ 0.302 µM)	12.5 (≈ 37.7 µM)	0.05 (≈ 0.151 µM)	300
CC1(CN)CCN(c2nc3c(cc2F)c(=O)c(C(=O)O)cn3C2CC2)C1 (centres undefined)	1.6 (≈ 4.44 µM)	300	–	–	–	–	–	> 300	1.6 (≈ 4.44 µM)	–	–	–	–	6.3 (≈ 17.5 µM)	–	–	0.2 (≈ 0.555 µM)	25 (≈ 69.4 µM)	–	–
